Data reported in ChEMBL document CHEMBL1131007, “5-Fluoro-2-methyl-N-[4-(5H-pyrrolo[2,1-c]-[1, 4]benzodiazepin-10(11H)-ylcarbonyl)-3-chlorophenyl]benzamide (VPA-985): an orally active arginine vasopressin antagonist with selectivity for V2 receptors” (J Med Chem, 1998).

What was measured:
Vasopressin V1a receptor [1] = biological target: Vasopressin V1a receptor (Homo sapiens, UniProt P37288); experiment: Displacement of [3H]AVP from vasopressin receptor (V1a) from human platelet membranes.
Method in brief: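 Membranes from human platelets; displacement of specific binding of 3H-AVP or 3H-[d(CH2)5 1Tyr(Me)2,Arg8]-AVP at V1a sites. IC50 given as group mean ± SEM where two or three separate determinations were made.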

Vasopressin V2 receptor [2] = biological target: Vasopressin V2 receptor (Homo sapiens, UniProt P30518); experiment: Displacement of [3H]AVP from human V2 receptor expressed in murine fibroblast cell line (LV2) membranes; assay type: cell-based
Vasopressin V2 receptor (Homo sapiens, UniProt P30518), sequence (P30518 whole entry): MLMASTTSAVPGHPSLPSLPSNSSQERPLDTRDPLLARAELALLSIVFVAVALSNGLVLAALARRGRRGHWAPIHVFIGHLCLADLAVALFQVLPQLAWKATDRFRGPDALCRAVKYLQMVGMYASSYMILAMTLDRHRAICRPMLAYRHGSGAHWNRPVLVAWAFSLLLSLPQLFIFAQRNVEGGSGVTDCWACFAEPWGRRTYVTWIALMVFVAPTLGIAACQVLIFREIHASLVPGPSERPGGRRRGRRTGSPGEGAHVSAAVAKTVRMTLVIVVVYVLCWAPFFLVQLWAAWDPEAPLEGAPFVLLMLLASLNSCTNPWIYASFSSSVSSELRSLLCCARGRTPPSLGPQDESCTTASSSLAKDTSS
Method in brief: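 Membranes from murine fibroblast line LV2 expressing human V2 receptors; displacement of specific 3H-AVP binding. IC50 given as group mean ± SEM where two or three separate determinations were made.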

Vasopressin V2 receptor [3] = biological target: Vasopressin V2 receptor (Rattus norvegicus, UniProt Q00788); experiment: Displacement of [3H]AVP from vasopressin V2 receptor of rat kidney medulla.
Vasopressin V2 receptor (Rattus norvegicus, UniProt Q00788), sequence (Q00788 whole entry): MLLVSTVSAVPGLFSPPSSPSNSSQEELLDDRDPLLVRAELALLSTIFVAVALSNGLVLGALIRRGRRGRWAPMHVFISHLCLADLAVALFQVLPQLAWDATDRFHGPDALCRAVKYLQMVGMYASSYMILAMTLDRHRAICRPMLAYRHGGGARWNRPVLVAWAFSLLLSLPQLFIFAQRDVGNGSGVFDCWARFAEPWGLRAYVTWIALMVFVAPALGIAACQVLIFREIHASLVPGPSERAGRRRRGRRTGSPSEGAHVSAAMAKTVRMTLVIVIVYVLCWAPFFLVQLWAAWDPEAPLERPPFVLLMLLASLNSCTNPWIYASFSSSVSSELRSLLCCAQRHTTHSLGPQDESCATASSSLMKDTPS

[4] = biological target: Vasopressin receptor (Rattus norvegicus) (UniProt P48974+P30560+Q00788); experiment: Relative affinity for rat vasopressin receptors V1a and V2; assay type: protein assay
Homo sapiens = species on record: Homo sapiens; experiment: Relative affinity for human vasopressin receptors V1a and V2
Method in brief: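 Ratio from IC50 values: V1a by displacement of 3H-AVP or 3H-[d(CH2)5 1Tyr(Me)2,Arg8]-AVP from human platelet membranes; V2 by displacement of 3H-AVP from membranes of murine fibroblast LV2 cells expressing human V2 receptors.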

Rattus norvegicus [5] = experiment: Urinary osmolality from urine collected from rat at 10 mg/kg
Rattus norvegicus [6] = experiment: Urine volume collected after 10 mg/kg of drug administration into 4 rats.; assay type: functional
Method in brief: (§1)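 Conscious rats with water access before but not during the test. Given AVP 0.4 μg/kg ip in peanut oil, then deionized water 30 mL/kg by gavage 20 min later, then vehicle or compound 20 min after that. Vehicle was 20% DMSO in 2.5% preboiled starch. Urine volume over 4 h and osmolality measured.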

Rattus norvegicus [7] = experiment: Urinary osmolality from urine collected from rat at 1 mg/kg; assay type: functional
Method in brief: (§2)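 Conscious rats with free access to water before and during the test, given compound in 20% DMSO in aqueous 2.5% preboiled starch (compound first dissolved in DMSO). Urine volume over 4 h and urinary osmolality (mOsm/kg) measured.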

Rattus norvegicus [8] = experiment: Urinary osmolality from urine collected from rat at 1 mg/kg in second experiment; assay type: functional; method in brief: as §1
Rattus norvegicus [9] = experiment: Urinary osmolality from urine collected from rat at 10 mg/kg; assay type: functional; method in brief: as §2
Rattus norvegicus [10] = experiment: Urinary osmolality from urine collected from rat at 10 mg/kg in second experiment; assay type: functional; method in brief: as §1
Rattus norvegicus [11] = experiment: Urinary osmolality from urine collected from rat at 3 mg/kg; assay type: functional; method in brief: as §2
Rattus norvegicus [12] = experiment: Urinary osmolality from urine collected from rat at 3 mg/kg in second experiment; assay type: functional; method in brief: as §1
Rattus norvegicus [13] = experiment: Urine volume collected after 1 mg/kg of drug administration into 6 rats; assay type: functional; method in brief: as §2
Rattus norvegicus [14] = experiment: Urine volume collected after 1 mg/kg of drug administration into 8 rats. (Conscious rats free access to water before but not during the experiment).; assay type: functional; method in brief: as §1
Rattus norvegicus [15] = experiment: Urine volume collected after 3 mg/kg of drug administration into 10 rat; assay type: functional; method in brief: as §1
Rattus norvegicus [16] = experiment: Urine volume collected after 3 mg/kg of drug administration into 15 rats; assay type: functional; method in brief: as §2
Rattus norvegicus [17] = experiment: Urine volume collected after 10 mg/kg of drug administration into 13 rats. (Conscious rats free access to water before and after during the experiment); assay type: functional; method in brief: as §2
Rattus norvegicus [18] = experiment: Urine volume collected after 10 mg/kg of drug administration into 6 rats.; assay type: functional; method in brief: as §1
Vasopressin V1a receptor [19] = biological target: Vasopressin V1a receptor (Rattus norvegicus, UniProt P30560); experiment: Displacement of (Phe-3,4,5-H) Vasopressin from V1a receptor from rat liver membranes.; assay type: cell membranes, Membrane
Vasopressin V1a receptor (Rattus norvegicus, UniProt P30560), sequence (P30560 whole entry): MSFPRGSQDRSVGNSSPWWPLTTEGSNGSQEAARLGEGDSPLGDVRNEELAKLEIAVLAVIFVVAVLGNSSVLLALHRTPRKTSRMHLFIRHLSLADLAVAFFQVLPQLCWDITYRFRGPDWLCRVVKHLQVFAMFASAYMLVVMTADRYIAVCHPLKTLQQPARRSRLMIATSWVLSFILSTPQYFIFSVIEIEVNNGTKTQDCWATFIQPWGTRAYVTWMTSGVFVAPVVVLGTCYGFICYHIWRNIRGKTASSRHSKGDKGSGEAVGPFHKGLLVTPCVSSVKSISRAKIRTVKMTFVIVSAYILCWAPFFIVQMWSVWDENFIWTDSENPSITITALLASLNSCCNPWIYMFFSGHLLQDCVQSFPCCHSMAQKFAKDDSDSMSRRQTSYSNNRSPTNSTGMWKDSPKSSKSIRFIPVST

Rattus norvegicus [20] = experiment: Urine volume collected after 10 mg/kg of drug administration into 2 rats.; assay type: functional; method in brief: as §1
Rattus norvegicus [21] = experiment: Urine volume collected after 3 mg/kg of drug administration into 2 rats.
Rattus norvegicus [22] = experiment: Urine volume collected after 10 mg/kg of drug administration into 3 rats.; assay type: functional; method in brief: as §1

Vasopressin V1a receptor (Homo sapiens, UniProt P37288), sequence (P37288 whole entry): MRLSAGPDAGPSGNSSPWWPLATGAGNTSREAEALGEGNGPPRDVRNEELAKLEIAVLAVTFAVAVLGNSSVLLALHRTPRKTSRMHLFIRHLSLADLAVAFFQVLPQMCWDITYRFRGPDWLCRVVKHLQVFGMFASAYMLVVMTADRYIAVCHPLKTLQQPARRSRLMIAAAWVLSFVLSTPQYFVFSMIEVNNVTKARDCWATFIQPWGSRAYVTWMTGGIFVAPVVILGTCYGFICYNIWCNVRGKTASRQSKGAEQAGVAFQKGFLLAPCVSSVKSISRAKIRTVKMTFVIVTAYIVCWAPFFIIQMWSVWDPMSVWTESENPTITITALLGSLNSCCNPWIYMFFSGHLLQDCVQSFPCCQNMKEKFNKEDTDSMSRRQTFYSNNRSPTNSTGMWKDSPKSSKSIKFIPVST

SMILES	IC50 (Vasopressin V1a receptor [1]) [nM]	IC50 (Vasopressin V2 receptor [2]) [nM]	Selectivity [4]	Selectivity (Homo sapiens)	also measured
O=C(Nc1ccc(C(=O)N2Cc3cccn3Cc3ccccc32)cc1)c1ccc(Cl)cc1Cl	15	3.2	7	5	IC50 (Vasopressin V2 receptor [3]): 3.1 nM
Cc1cccc(C(=O)Nc2ccc(C(=O)N3Cc4cccn4Cc4ccccc43)cc2)c1C			6		
Cc1ccc(F)cc1C(=O)Nc1ccc(C(=O)N2Cc3cccn3Cc3ccccc32)cc1	20	1.5			
Cc1ccc(F)cc1C(=O)Nc1ccc(C(=O)N2Cc3cccn3Cc3ccccc32)c(C)c1	120	2.1		80	
Cc1c(F)cccc1C(=O)Nc1ccc(C(=O)N2Cc3cccn3Cc3ccccc32)cc1			7		
O=C(Nc1ccc(C(=O)N2Cc3cccn3Cc3ccccc32)c(Cl)c1)c1ccc(F)cc1Cl	37	0.7		53	
Cc1cccc(C(=O)Nc2ccc(C(=O)N3Cc4cccn4Cc4ccccc43)c(Cl)c2)c1C		0.5		860	Osmolality (Rattus norvegicus [5]): 557 mOsmol kg-1
O=C(Nc1ccc(C(=O)N2Cc3cccn3Cc3ccccc32)c(Cl)c1)c1ccc(Cl)cc1Cl	640	2	5	320	Urine volume (Rattus norvegicus [6]): 14 ml 4hr-1; Osmolality (Rattus norvegicus [5]): 507 mOsmol kg-1
COc1cc(C(=O)N2Cc3cccn3Cc3ccccc32)ccc1NC(=O)c1ccc(Cl)cc1Cl				17	
Cc1ccc(C)c(C(=O)Nc2ccc(C(=O)N3Cc4cccn4Cc4ccccc43)c(Cl)c2)c1		4.2		81	
COc1ccccc1C(=O)Nc1ccc(C(=O)N2Cc3cccn3Cc3ccccc32)cc1			2		
Cc1ccc(F)cc1C(=O)Nc1ccc(C(=O)N2Cc3cccn3Cc3ccccc32)cc1Cl	25			6	
Cc1ccccc1C(=O)Nc1ccc(C(=O)N2Cc3cccn3Cc3ccccc32)cc1			9		IC50 (Vasopressin V2 receptor [3]): 4.1 nM
Cc1ccc(F)cc1C(=O)Nc1ccc(C(=O)N2Cc3cccn3Cc3ccccc32)c(Cl)c1 [LIXIVAPTAN]	230	1.2	148	192	Osmolality (Rattus norvegicus [7]): 393 mOsmol kg-1; Osmolality (Rattus norvegicus [8]): 629 mOsmol kg-1; Osmolality (Rattus norvegicus [9]): 188 mOsmol kg-1; Osmolality (Rattus norvegicus [10]): 302 mOsmol kg-1; Osmolality (Rattus norvegicus [11]): 222 mOsmol kg-1; Osmolality (Rattus norvegicus [12]): 366 mOsmol kg-1; Urine volume (Rattus norvegicus [13]): 24 ml 4hr-1; Urine volume (Rattus norvegicus [14]): 14 ml 4hr-1; Urine volume (Rattus norvegicus [15]): 30 ml 4hr-1; Urine volume (Rattus norvegicus [16]): 38 ml 4hr-1; Urine volume (Rattus norvegicus [17]): 43 ml 4hr-1; Urine volume (Rattus norvegicus [18]): 37 ml 4hr-1; IC50 (Vasopressin V1a receptor [19]): 340 nM
Cc1ccccc1C(=O)Nc1ccc(C(=O)N2CCCC(N(C)C)c3ccccc32)cc1 (stereo unspecified) [MOZAVAPTAN]					Osmolality (Rattus norvegicus [9]): 352 mOsmol kg-1; Osmolality (Rattus norvegicus [11]): 850 mOsmol kg-1; Urine volume (Rattus norvegicus [20]): 23 ml 4hr-1; Urine volume (Rattus norvegicus [21]): 10 ml 4hr-1
Cc1c(F)cccc1C(=O)Nc1ccc(C(=O)N2Cc3cccn3Cc3ccccc32)c(Cl)c1	540	1.9		284	Urine volume (Rattus norvegicus [22]): 17 ml 4hr-1; Osmolality (Rattus norvegicus [5]): 473 mOsmol kg-1
O=C(Nc1ccc(C(=O)N2Cc3cccn3Cc3ccccc32)c(Cl)c1)c1cccc(C(F)(F)F)c1F	4400	8.3		530	Osmolality (Rattus norvegicus [9]): 635 mOsmol kg-1; Urine volume (Rattus norvegicus [20]): 10 ml 4hr-1
O=C(Nc1ccc(C(=O)N2Cc3cccn3Cc3ccccc32)cc1)c1ccccc1Cl			2		IC50 (Vasopressin V2 receptor [3]): 4.6 nM
COc1cc(Cl)ccc1C(=O)Nc1ccc(C(=O)N2Cc3cccn3Cc3ccccc32)cc1			2		IC50 (Vasopressin V1a receptor [19]): 33 nM; IC50 (Vasopressin V2 receptor [3]): 16 nM
O=C(Nc1ccc(C(=O)N2Cc3cccn3Cc3ccccc32)cc1)c1ccccc1C(F)(F)F			3		IC50 (Vasopressin V2 receptor [3]): 10.2 nM
Cc1ccccc1C(=O)Nc1ccc(C(=O)N2Cc3cccn3Cc3ccccc32)c(Cl)c1	59	1	12	59	
Cc1cc(C(=O)N2Cc3cccn3Cc3ccccc32)ccc1NC(=O)c1ccc(Cl)cc1Cl			4		IC50 (Vasopressin V1a receptor [19]): 33 nM; IC50 (Vasopressin V2 receptor [3]): 8 nM
O=C(Nc1ccc(C(=O)N2Cc3cccn3Cc3ccccc32)cc1)c1ccc(F)cc1Cl	6.3			2	
COc1cc(NC(=O)c2cc(F)ccc2C)ccc1C(=O)N1Cc2cccn2Cc2ccccc21		2		8	
